One block for each substance: values may come before it.
Tests used:
[1] = tested on: GPR114-A230M (CTF-only, compromised TA); assay: CRE-luciferase reporter assay, GPR114-A230M; format: cell-based, human; settings: HEK293T, thrombin 4 h, FLuc/RLuc ratio, Fig. 4C
[2] = tested on: PAR1-GPR56 fusion / G13; assay: G13 GTPγS binding kinetics, PAR1-GPR56 fusion Sf9 membranes; format: biochemical, human; settings: Fig. S1A
[3] = tested on: EoL-1 cells; assay: cAMP accumulation; format: cell-based, human; settings: from combined Fig. 5F and Fig. 5H
[4] = tested on: GPR114; assay: CRE-Luc assay, GPR114 overexpressed in HEK293T cells; format: cell-based, human
Outline: (§1)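 HEK293T cells plated in DMEM + 10% FBS 24 h before polyethylenimine co-transfection with receptor in pcDNA3.1, rat insulin II promoter CRE-firefly luciferase, and phRLuc-N1 Renilla control. Cells were reseeded at 80,000/well 6 h later, serum-starved 4 h at 36 h, then given synthetic peptide in DMSO for 4 h. Firefly luminescence (Steady-Glo) was normalised to RLuc (3 μM coelenterazine h). Mean ± SD, ≥3 independent experiments.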

[5] = tested on: GPR64; assay: CRE-Luc assay, GPR64 overexpressed in HEK293T cells; format: cell-based, human
Outline: as §1

thrombin-dependent CRE-luciferase activation [1]: not stimulated by thrombin
Substance: Thrombin
thrombin-dependent activation of purified G13 [2]: strong thrombin-dependent activation of purified G13

Substance: TYFAVLM [P7 GPR114-AP]
target specificity of cAMP stimulation in EoL-1 cells (conclusion) [3]: promiscuously stimulates cAMP accumulation via a yet to be determined GPCR
activation in CRE-Luc assay ([4]; GPR114, Fig. 5H, as summarised in Discussion): did not activate GPR114 nor GPR64
CRE-Luc activity (stimulation) ([4]; TA-compromised (ΔTA) 7TM version of GPR114, Fig. 5H): did not stimulate cAMP production in any condition
CRE-Luc activity (stimulation) ([4]; full length GPR114, Fig. 5H): did not stimulate cAMP production in any condition
activation in CRE-Luc assay ([5]; GPR64, Fig. 5H, as summarised in Discussion): did not activate GPR114 nor GPR64
CRE-Luc activity (stimulation) ([5]; TA-compromised (ΔTA) 7TM version of GPR64, Fig. 5H): did not stimulate cAMP production in any condition
CRE-Luc activity (stimulation) ([5]; full length GPR64, Fig. 5H): did not stimulate cAMP production in any condition

Reference: PMC10622838 (The Journal of Biological Chemistry, 2023)
